Experimental data published in ChEMBL document CHEMBL4052590, “Anti-Osteoporotic Activity of Harpagoside by Upregulation of the BMP2 and Wnt Signaling Pathways in Osteoblasts and Suppression of Differentiation in Osteoclasts” (J Nat Prod, 2017).
The source made the active and inactive calls. The rule behind the calls is not given here.

Columns and labels:
Mus musculus [1] = species: Mus musculus; test: Activation of Wnt signaling pathway in mouse MC3T3-E1 cells assessed as upregulation of C-Myc protein expression after 48 hrs in presence of ascorbic acid and beta-glycerophosphate by Western blot analysis; assay type: cell-based
Outline: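 MC3T3-E1 cells with 400 μM ascorbic acid and 5 mM β-glycerophosphate, with or without compound, for 48 h. Whole-cell lysates (40−50 μg, BCA) separated by SDS-PAGE, blotted to PVDF. c-Myc and cyclin D1 probed with primary antibodies, then secondary antibody for 90 min, read by chemiluminescence.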

Mus musculus [2] = test: Effect on […] level in serum of OVX-induced bone loss ICR mouse model at 5 mg/kg, po for 12 weeks by ELISA (reference value: 8.2 +/- 0.4 mg/dl); assay type: functional
Mus musculus [3] = species: Mus musculus; test: Activation of Wnt signaling pathway in mouse MC3T3-E1 cells assessed as increase in BMP2 mRNA expression after 48 hrs in presence of ascorbic acid and beta-glycerophosphate by real-time PCR analysis; assay type: cell-based
MC3T3-E1 [4] = test: Antiosteoporotic activity in mouse MC3T3-E1 cells assessed as formation of mineralized nodule after 14 days in presence of ascorbic acid and beta-glycerophosphate by Alizarin red S staining-based microscopic method; assay type: functional, cell-based
Outline: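 MC3T3-E1 cells (2 × 10^4 cells/mL) in 400 μM ascorbic acid and 5 mM β-glycerophosphate, with or without compound, for 14 days. Fixed in 70% ethanol 30 min, stained 5 min with 2% Alizarin red S (pH 4.0), viewed by microscopy. Stain extracted with 10% cetylpyridinium chloride, A570 read.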

Mus musculus [5] = test: Anti-osteoporotic activity in ovariectomized ICR mouse assessed as increase in ratio of bone volume to tissue volume of femur at 2 to 10 mg/kg, po after 12 weeks by microcomputed tomography; assay type: functional, organism-based
Mus musculus [6] = test: Effect on TRAP activity in serum of OVX-induced bone loss ICR mouse model at 5 mg/kg, po for 12 weeks (reference value: 19.8 +/- 1.0 U/L); assay type: functional
Mus musculus [7] = species: Mus musculus; test: Activation of Wnt signaling pathway in mouse MC3T3-E1 cells assessed as increase in BMP2 protein expression up to 4 uM after 48 hrs in presence of ascorbic acid and beta-glycerophosphate by Western blot analysis; assay type: cell-based
Outline: (§1)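 MC3T3-E1 cells given 400 μM ascorbic acid plus 5 mM β-glycerophosphate, exposed to test compound or not for 48 h. Lysed in boiling SDS sample buffer, protein measured by BCA. 40−50 μg of lysate run on 8% or 10% SDS-PAGE and transferred to PVDF. Blocked in 5% milk, probed with primary antibodies for 3 h at room temperature or overnight at 4 °C, detected by ECL.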

Mus musculus [8] = test: Effect on osteocalcin level in serum of OVX-induced bone loss ICR mouse model at 10 mg/kg, po for 12 weeks by ELISA (reference value: 176.9 +/- 4.7 ng/ml); assay type: functional
[9] = Cytotoxicity against mouse osteoclasts assessed as effect on cell survival up to 4 uM after 72 hrs by MTT assay; assay type: cell-based, Osteoclast; conditions: read-out: Survival
Mus musculus [10] = test: Effect on osteocalcin level in serum of OVX-induced bone loss ICR mouse model at 2 mg/kg, po for 12 weeks by ELISA (reference value: 176.9 +/- 4.7 ng/ml); assay type: functional
Mus musculus [11] = test: Anti-osteoporotic activity in ovariectomized ICR mouse assessed as suppression of changes in trabecular separation in femur at 2 to 10 mg/kg, po after 12 weeks by microcomputed tomography; assay type: functional, organism-based
MC3T3-E1 [12] = test: Increase in OPN mRNA expression in 2 days differentiated mouse MC3T3-E1 cells up to 4 uM after 48 hrs in presence of ascorbic acid and beta-glycerophosphate by real-time PCR analysis; assay type: functional, cell-based
MC3T3-E1 [13] = test: Downregulation of RANKL protein expression in mouse MC3T3-E1 cells up to 4 uM after 48 hrs in presence of ascorbic acid and beta-glycerophosphate by Western blot analysis; assay type: functional, cell-based; outline: as §1
[14] = biological target: T1, Catenin beta-1 (Mus musculus) (UniProt Q02248); test: Downregulation of beta-catenin phosphorylated protein expression in mouse MC3T3-E1 cells up to 4 uM after 48 hrs in presence of ascorbic acid and beta-glycerophosphate by Western blot analysis; assay type: cell-based; outline: as §1
T1 sequence (whole entry): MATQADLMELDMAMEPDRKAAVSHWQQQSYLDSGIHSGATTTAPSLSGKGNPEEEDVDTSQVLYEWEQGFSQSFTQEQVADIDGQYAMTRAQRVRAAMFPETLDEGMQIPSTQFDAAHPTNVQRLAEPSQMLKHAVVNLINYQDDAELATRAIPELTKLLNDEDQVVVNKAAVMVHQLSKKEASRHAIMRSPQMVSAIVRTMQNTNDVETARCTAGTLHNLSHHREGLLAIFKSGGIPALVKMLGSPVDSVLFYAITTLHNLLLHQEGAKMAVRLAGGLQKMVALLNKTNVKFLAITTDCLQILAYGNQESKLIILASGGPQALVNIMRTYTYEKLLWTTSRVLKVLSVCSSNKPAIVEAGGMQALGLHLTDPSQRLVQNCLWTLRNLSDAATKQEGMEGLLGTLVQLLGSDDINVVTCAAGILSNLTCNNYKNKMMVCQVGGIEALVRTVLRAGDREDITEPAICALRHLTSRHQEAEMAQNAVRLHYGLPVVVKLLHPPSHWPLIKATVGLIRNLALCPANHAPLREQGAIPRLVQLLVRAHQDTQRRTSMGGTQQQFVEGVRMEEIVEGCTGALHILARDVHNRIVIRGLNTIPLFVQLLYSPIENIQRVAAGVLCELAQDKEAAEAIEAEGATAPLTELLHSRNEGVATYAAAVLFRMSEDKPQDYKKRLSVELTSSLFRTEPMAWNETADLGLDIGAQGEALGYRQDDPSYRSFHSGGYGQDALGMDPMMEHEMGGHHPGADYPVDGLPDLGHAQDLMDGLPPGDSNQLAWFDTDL

Osteoclast = test: Inhibition of RANKL/M-CSF-induced osteoclast differentiation in mouse bone marrow-derived osteoclasts assessed as reduction in formation of TRAP-positive cells after 5 days; assay type: functional, cell-based
Outline: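 Bone marrow cells from 4-week-old mice were primed 24 h with 30 ng/mL M-CSF, then cultured with 100 ng/mL RANKL plus 30 ng/mL M-CSF. Compound was present or absent and medium was renewed every 2 days. On day 5 cells were fixed in 4% paraformaldehyde and TRAP-stained 1 h at 37 °C. Multinucleated TRAP-positive cells with ≥3 nuclei were counted as osteoclasts.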

MC3T3-E1 [15] = test: Increase in ALP mRNA expression in 2 days differentiated mouse MC3T3-E1 cells up to 4 uM after 48 hrs in presence of ascorbic acid and beta-glycerophosphate by real-time PCR analysis; assay type: functional, cell-based
Outline: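 MC3T3-E1 cells stimulated with 400 μM ascorbic acid and 5 mM β-glycerophosphate, with or without compound, 48 h. TRIzol RNA, real-time RT-PCR: 40 cycles of 95 °C 20 s, 56 °C 20 s, 72 °C 30 s. Ct of each transcript […] β-actin Ct, expressed relative to control samples.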

Mus musculus [16] = test: Effect on […] level in serum of OVX-induced bone loss ICR mouse model at 10 mg/kg, po for 12 weeks by ELISA (reference value: 8.2 +/- 0.4 mg/dl); assay type: functional

With C[C@]1(OC(=O)/C=C/c2ccccc2)C[C@@H](O)[C@]2(O)C=CO[C@@H](O[C@@H]3O[C@H](CO)[C@@H](O)[C@H](O)[C@H]3O)[C@@H]21 [HARPAGOSIDE] the Activity (Mus musculus [1]) was “Dose-dependent effect”, the Activity (Mus musculus [2]) was 8 mg/dL and the Activity (Mus musculus [3]) was “Dose-dependent effect”. For the same compound, the Activity (MC3T3-E1 [4]) was “Dose-dependent effect”, the Activity (Mus musculus [5]) was “Active” and the Activity (Mus musculus [6]) was 8.9 U/L. For the same compound, the Activity (Mus musculus [7]) was “Active”, the Activity (Mus musculus [8]) was 156.9 ng/mL and the viability at 72 h [9] was greater than 85%. For the same compound, the Activity (Mus musculus [10]) was 170 ng/mL, the Activity (Mus musculus [11]) was “Active” and the Activity (MC3T3-E1 [12]) was “Dose-dependent effect”. The Activity (MC3T3-E1 [13]) was “Active”, the Activity [14] was “Active” and the inhibition (Osteoclast) was “Active”. For the same compound, the Activity (MC3T3-E1 [15]) was “Dose-dependent effect” and the Activity (Mus musculus [16]) was 8.2 mg/dL.
